Measurements reported in ChEMBL document CHEMBL1938269, “Synthesis and biological evaluation of 7-O-modified oroxylin A derivatives” (Bioorg Med Chem Lett, 2012).
Activity calls are given as the source filed them. The rule behind the calls is not given here.

Legend:
HepG2 [1] = assay: Antiproliferative activity against human HepG2 cells after 48 hrs by MTT assay; assay type: functional, cell-based; conditions: HepG2, 48 h
HCT-116 [2] = assay: Antiproliferative activity against human HCT116 cells after 48 hrs by MTT assay; assay type: functional, cell-based; conditions: HCT-116, 48 h
[3] = Antiproliferative activity against human BCG823 cells after 48 hrs by MTT assay; assay type: functional, cell-based; conditions: BCG823, 48 h
HepG2 [4] = assay: Induction of apoptosis in human HepG2 cells assessed as early apoptotic cells at 4 uM after 72 hrs by annexin-V FITC and PI staining based flow cytometry (reference value: 1.4 +/- 0.1%); assay type: functional
HepG2 [5] = assay: Induction of apoptosis in human HepG2 cells assessed as viable cells at 2 uM after 72 hrs by annexin-V FITC and PI staining based flow cytometry (reference value: 94.5 +/- 0.6%); assay type: functional; conditions: HepG2, 72 h, read-out: Activity
HepG2 [6] = assay: Induction of apoptosis in human HepG2 cells assessed as early apoptotic cells at 1 uM after 72 hrs by annexin-V FITC and PI staining based flow cytometry (reference value: 1.4 +/- 0.1%); assay type: functional
HepG2 [7] = assay: Induction of apoptosis in human HepG2 cells assessed as viable cells at 1 uM after 72 hrs by annexin-V FITC and PI staining based flow cytometry (reference value: 94.5 +/- 0.6%); assay type: functional; conditions: HepG2, 72 h, read-out: Activity
[8] = Ratio of oroxylin A IC50 to compound IC50 for human BCG823 cells; assay type: functional
HepG2 [9] = assay: Induction of apoptosis in human HepG2 cells assessed as non-viable necrotic cells at 2 uM after 72 hrs by annexin-V FITC and PI staining based flow cytometry (reference value: 2.7 +/- 0.1%); assay type: functional
HepG2 [10] = assay: Induction of apoptosis in human HepG2 cells assessed as chromatin congregation and karyopyknosis at 1 to 4 uM after 72 hrs by DAPI staining-based fluorescent microscopy; assay type: functional, cell-based
Method in brief: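 HepG2 cells exposed for 72 h, with untreated cells as control. Nuclei were stained with DAPI and viewed by fluorescence microscopy at 400×. Apoptotic cells were scored by chromatin congregation and karyopyknosis, seen as bright nuclear fluorescence. Arrows mark apoptotic cells.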

HepG2 [11] = assay: Induction of apoptosis in human HepG2 cells assessed as late apoptotic cells at 4 uM after 72 hrs by annexin-V FITC and PI staining based flow cytometry (reference value: 1.4 +/- 0.0%); assay type: functional
HepG2 [12] = assay: Ratio of oroxylin A IC50 to compound IC50 for human HepG2 cells; assay type: functional
HepG2 [13] = assay: Induction of apoptosis in human HepG2 cells assessed as late apoptotic cells at 2 uM after 72 hrs by annexin-V FITC and PI staining based flow cytometry (reference value: 1.4 +/- 0.0%); assay type: functional
HepG2 [14] = assay: Induction of apoptosis in human HepG2 cells assessed as non-viable necrotic cells at 1 uM after 72 hrs by annexin-V FITC and PI staining based flow cytometry (reference value: 2.7 +/- 0.1%); assay type: functional
HCT-116 [15] = assay: Ratio of oroxylin A IC50 to compound IC50 for human HCT116 cells; assay type: functional
HepG2 [16] = assay: Induction of apoptosis in human HepG2 cells assessed as viable cells at 4 uM after 72 hrs by annexin-V FITC and PI staining based flow cytometry (reference value: 94.5 +/- 0.6%); assay type: functional; conditions: HepG2, 72 h, read-out: Activity
HepG2 [17] = assay: Induction of apoptosis in human HepG2 cells assessed as non-viable necrotic cells at 4 uM after 72 hrs by annexin-V FITC and PI staining based flow cytometry (reference value: 2.7 +/- 0.1%); assay type: functional
HepG2 [18] = assay: Induction of apoptosis in human HepG2 cells assessed as late apoptotic cells at 1 uM after 72 hrs by annexin-V FITC and PI staining based flow cytometry (reference value: 1.4 +/- 0.0%); assay type: functional
HepG2 [19] = assay: Induction of apoptosis in human HepG2 cells assessed as early apoptotic cells at 2 uM after 72 hrs by annexin-V FITC and PI staining based flow cytometry (reference value: 1.4 +/- 0.1%); assay type: functional

Row | SMILES | IC50 (HepG2 [1]) | IC50 (HCT-116 [2]) | IC50 [3] | also measured
1 | COc1c(OCCCCN2CCN(C)CC2)cc2oc(-c3ccccc3)cc(=O)c2c1O | 27.2 µM | 12.5 µM | 35.8 µM | 
2 | COc1c(OCCCN2CCCC2)cc2oc(-c3ccccc3)cc(=O)c2c1O | 20.5 µM | 26.6 µM | 12 µM | 
3 | COc1c(OCCCCN2CCOCC2)cc2oc(-c3ccccc3)cc(=O)c2c1O | 50.6 µM | 32.4 µM | 26.8 µM | 
4 | CCN(CC)CCCOc1cc2oc(-c3ccccc3)cc(=O)c2c(O)c1OC | 18 µM | 23.4 µM | 3.5 µM | 
5 | COc1c(OCCCN2CCN(C)CC2)cc2oc(-c3ccccc3)cc(=O)c2c1O | 30.4 µM | 42.5 µM | 42.3 µM | 
6 | COc1c(OCCCN2CCOCC2)cc2oc(-c3ccccc3)cc(=O)c2c1O | 74.8 µM | 52.4 µM | 41.6 µM | 
7 | COc1c(OCCN2CCOCC2)cc2oc(-c3ccccc3)cc(=O)c2c1O | 67.6 µM | 56.3 µM | 38.2 µM | 
8 | COc1c(O)cc2oc(-c3ccccc3)cc(=O)c2c1O [OROXYLIN A] | 22.7 µM | 33.9 µM | 25.5 µM | 
9 | COc1c(OCCN2CCCCC2)cc2oc(-c3ccccc3)cc(=O)c2c1O | 17.1 µM | 21.1 µM | 26.9 µM | 

Compounds with a lower IC50 (HepG2 [1]), results first:

Row | IC50 (HepG2 [1]) | IC50 (HCT-116 [2]) | SMILES | IC50 [3] | also measured
10 | 2.4 µM | 3 µM | COc1c(OCCCCN2CCCCC2)cc2oc(-c3ccccc3)cc(=O)c2c1O | 6.6 µM | Activity (HepG2 [4]): 14%; viability at 2 µM (HepG2 [5]): 87.2%; Activity (HepG2 [6]): 3.4%; viability at 1 µM (HepG2 [7]): 88.9%; Ratio IC50 [8]: 5; Activity (HepG2 [9]): 2.7%; Activity (HepG2 [10]): Active; Activity (HepG2 [11]): 17.9%; Ratio IC50 (HepG2 [12]): 5; Activity (HepG2 [13]): 3.5%; Activity (HepG2 [14]): 5.8%; Ratio IC50 (HCT-116 [15]): 5; viability at 4 µM (HepG2 [16]): 30.6%; Activity (HepG2 [17]): 37.5%; Activity (HepG2 [18]): 1.9%; Activity (HepG2 [19]): 6.5%
11 | 15.4 µM | 54.9 µM | COc1c(OCCN2CCN(C)CC2)cc2oc(-c3ccccc3)cc(=O)c2c1O | 20.5 µM | 
12 | 6.6 µM | 5.1 µM | CCN(CC)CCCCOc1cc2oc(-c3ccccc3)cc(=O)c2c(O)c1OC | 6.3 µM | Ratio IC50 [8]: 5; Ratio IC50 (HepG2 [12]): 5; Ratio IC50 (HCT-116 [15]): 5
13 | 9.7 µM | 23.4 µM | COc1c(OCCN2CCCC2)cc2oc(-c3ccccc3)cc(=O)c2c1O | 22.7 µM | 
14 | 4.7 µM | 1.4 µM | COc1c(OCCCCN2CCCC2)cc2oc(-c3ccccc3)cc(=O)c2c1O | 9.5 µM | Ratio IC50 [8]: 5; Ratio IC50 (HepG2 [12]): 5; Ratio IC50 (HCT-116 [15]): 5
15 | 12 µM | 39.6 µM | CCN(CC)CCOc1cc2oc(-c3ccccc3)cc(=O)c2c(O)c1OC | 13 µM | 
16 | 6.8 µM | 22.1 µM | COc1c(OCCCN2CCCCC2)cc2oc(-c3ccccc3)cc(=O)c2c1O | 9.7 µM | 
